OX1R antag-1: antagonists of human orexin 1 receptor; CHO/OX1R cells, Fluo-8 calcium fluorescence, orexin A; inhibition, % at 5 µM; 330,000 compounds, 0.43% hits; O43613; AID 434989;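 active means inhibition above its plate's threshold, mean inhibition of all tested compounds on the plate plus 3 SD, cut at about 37% in these data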;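 further: 0% = orexin A challenge wells and 100% = SB-334867-A antagonist wells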
Target sequence (O43613 whole entry, looked up): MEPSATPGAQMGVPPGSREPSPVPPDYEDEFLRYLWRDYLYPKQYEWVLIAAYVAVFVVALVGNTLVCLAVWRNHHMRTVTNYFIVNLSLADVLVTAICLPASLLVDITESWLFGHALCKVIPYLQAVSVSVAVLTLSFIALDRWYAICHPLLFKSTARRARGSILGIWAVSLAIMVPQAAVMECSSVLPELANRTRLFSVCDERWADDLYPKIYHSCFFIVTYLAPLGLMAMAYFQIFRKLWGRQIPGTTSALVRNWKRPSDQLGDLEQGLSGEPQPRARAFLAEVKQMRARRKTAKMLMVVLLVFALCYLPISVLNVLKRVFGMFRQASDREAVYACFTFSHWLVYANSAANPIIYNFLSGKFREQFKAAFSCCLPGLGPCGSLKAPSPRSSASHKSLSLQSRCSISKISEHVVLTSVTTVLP
TAAR1 agonist: human TAAR1 agonism | 360,000 compounds, 0.99% hits | AID 624467 | activation, % at 3 µM | CHO RD-HGA16 TAAR1, Fluo-8 calcium fluorescence; vehicle wells 0%, saturating PEA agonist 100%;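 active means activation above the mean activation of all test compounds in the run plus 3 SD, cut at about 38% in these data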
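Signal – calcium-sensitive Fluo-8 signal, excitation 470-495, emission 515-575 nm · System – RD-HGA16 (CHO) cells co-expressing Gα16 and hTAAR1 · Incubation – 17-24 h seeding, 75 min 37 °C dye, 30 min RT · Compound dosing – 3 µM single concentration · Repeats – no replicates (n 1)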
GalR3 antagonist: antagonists of human GalR3; O60755; HEK293 GalR3-CNG cAMP membrane potential fluorescence; galR3 body fused to GalR1 C-terminus; inhibition, % at 3 µM; 360,000 compounds, 0.44% hits; AID 651719;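 active means inhibition above the screen-wide average plus 3 SD, cut at about 13% in these data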;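 further: forskolin and galanin both at EC90 stimulate the cells; cAMP rise reported by CNG channel membrane potential dye signal; 0% = forskolin plus galanin with DMSO and 100% = forskolin alone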
Target sequence (O60755 1-299 limits assumed): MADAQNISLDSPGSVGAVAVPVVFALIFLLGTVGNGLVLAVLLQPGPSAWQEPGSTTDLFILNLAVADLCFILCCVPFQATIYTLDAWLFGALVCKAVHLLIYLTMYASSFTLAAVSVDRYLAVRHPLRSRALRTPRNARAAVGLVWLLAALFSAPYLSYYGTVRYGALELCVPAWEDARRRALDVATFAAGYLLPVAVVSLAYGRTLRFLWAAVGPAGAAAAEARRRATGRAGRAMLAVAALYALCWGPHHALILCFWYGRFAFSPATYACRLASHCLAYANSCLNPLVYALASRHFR
OX1R antag-2: antagonists of human orexin 1 receptor (OX1R); O43613; OX1R-expressing cells, FRET antagonist read-out; inhibition, % at 6.6 µM; 330,000 compounds, 1.8% hits; AID 485270; in the data active means inhibition mostly above about 38%, no sharp cut-off; inactive means mostly below about 40%;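 further: 0% = agonist challenge alone and 100% = reference antagonist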
CHO parental Ca: counter-screen for OX1R antagonists: effect in parental CHO cells | parental CHO-K1, ATP-induced calcium, Fluo-8 fluorescence | inhibition, % at 5.6 µM | 330,000 compounds, 0.63% hits | AID 463079;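 active means inhibition above that plate's mean sample inhibition plus 3 SD, cut at about 26% in these data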;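 further: 0% = ATP-challenged DMSO wells and 100% = DMSO wells without ATP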
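material = parental CHO cells | also added = ATP as calcium-mobilizing challenge | dosing = single point at 5.6 µM | detection = intracellular calcium via Fluo-8 no-wash fluorescent dye | read-out = % inhibition | benchmarks = low control ATP plus DMSO, high control DMSO only | repeats = one well per compound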
TAAR1 antagonist: antagonists of human TAAR1 | inhibition, % at 3 µM | 360,000 compounds, 1.5% hits | Q96RJ0 | CHO RD-HGA16 TAAR1, Fluo-8 calcium fluorescence, antagonist;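 active means inhibition above a per-plate cutoff, the mean inhibition of test compounds on that plate plus 3 SD, cut at about 49% in these data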;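 further: 0% = DMSO plus EC80 beta-PEA response and 100% = DMSO alone without agonist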
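System: RD-HGA16 CHO cells with stable hTAAR1 and Gα16 | Probe or stimulus: EC80 β-phenethylamine stimulus | Dosing: 3 µM, single point | Times: Dye loading 75 min at 37 °C, then 30 min room temperature | Measured by: Fluo-8 calcium-sensitive fluorescence | Read-out basis: % inhibition of agonist calcium response | Replicates: n of 1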
An asterisk follows results filed as active; · = no result given. Most compounds without a hit are left out; they make up all but 4.2% or so of the library.

SMILES	OX1R antag-1	TAAR1 agonist	GalR3 antagonist	OX1R antag-2	CHO parental Ca	TAAR1 antagonist
CCOC(=O)C1CCN(C(=O)Cn2cccc2C(=O)c2ccccc2)CC1	-31.9	17.6	-7.7	6.1	-20.3	-22.6
Cc1c(Nc2cc(Cl)c3nonc3c2[N+](=O)[O-])c(=O)n(-c2ccccc2)n1C	·	-0.8	2.0	·	·	15.0
O=C(/C=C/c1ccccc1Cl)Nc1cccc(S(=O)(=O)NC2=NCCCCC2)c1	-16.3	4.6	1.9	15.9	-4.9	-1.1
Cc1cccc(N2C(=O)c3cccc(Oc4ccc(Cl)cc4)c3C2=O)c1	-16.0	38.4*	-2.5	3.8	-11.4	26.0
Cc1onc(-c2ccccc2)c1CNC(=O)Nc1ccc(C(F)(F)F)cc1	27.2	5.7	0.0	48.7*	19.6	-25.3
O=[N+]([O-])c1cccc(-c2nc(-c3ccccc3)c(-c3cccs3)[nH]2)c1	-4.0	5.4	-1.6	19.5	-7.6	57.9*
COc1ccc(NC(=O)CCNS(=O)(=O)c2cccc3nsnc23)c(OC)c1	-16.1	4.8	-11.2	73.4*	-3.4	-19.1
O=C(NCc1ccccc1Cl)NCc1ccccc1Cl	-18.3	0.1	-0.6	0.3	6.5	-36.1
COc1ccc(N=C2NC(=O)S/C2=C\c2ccc(N(C)C)cc2)cc1	35.9	27.1	-1.4	11.9	37.2*	57.6*
O=C(OCC(=O)N1CCCC1=O)c1cccc([N+](=O)[O-])c1	-19.4	0.4	-2.3	47.9*	-3.8	-21.0
O=S(=O)(Nc1nc2ccccc2nc1OCC(F)(F)F)c1cccs1	-5.4	-1.0	-1.8	7.3	-12.8	-19.4
COC(=O)[C@]12CCCCC=C1N(Cc1cccc3ccccc13)C(=O)[C@H](CC(=O)NCc1ccccc1)C2	·	1.8	-6.3	·	·	42.1
CCN(c1ccccc1)S(=O)(=O)c1cc(NC(=O)COC(=O)C2CC2)ccc1Cl	-1.9	3.9	-8.8	19.2	-16.4	-10.4
Cc1ccccc1C(=O)Nc1ccccc1C(=O)NCc1ccccc1	0.8	7.8	-3.5	13.8	-17.0	49.0*
O=C(OCc1nnc(-c2ccccc2)o1)c1ccc([N+](=O)[O-])s1	2.4	5.8	-3.6	46.9*	-3.7	13.9
NC(Cc1ccccc1)c1csc(Nc2ccc(C(=O)c3ccccc3)cc2)n1 (stereo unspecified)	·	53.6*	-6.5	·	·	27.1
O=[N+]([O-])c1ccc(O)c(-c2cc(C(F)(F)F)nc(-c3ccccc3)n2)c1	20.7	11.2	-1.6	-25.7	73.7*	13.8
Cc1ccc(S(=O)(=O)N(CCCN2CCCC2=O)Cc2cc3c(C)ccc(C)c3[nH]c2=O)cc1	-25.1	10.1	-5.3	8.3	-12.7	2.4
Cc1nnc(NC(=O)CC(C)c2ccccc2)s1 (stereo unspecified)	-1.4	4.6	-9.0	18.9	-3.9	-13.3
O=C1C(Cl)=C(NCCCN2CCOCC2)C(=O)N1CCc1ccccc1	-33.6	7.0	-2.2	10.7	-24.5	-0.6
COc1ccc(CCNC(=O)COc2ccc(N(C)S(=O)(=O)c3ccc(Cl)cc3)cc2)cc1	·	3.9	-7.6	·	·	19.4
CC(C)c1csc(CN2CCC(C(=O)Nc3cccc(-c4ccco4)c3)CC2)n1	·	-0.8	-3.0	·	·	-13.0
COC(=O)Cn1ncc(N2C3CC(CC(C)(C)C3)C2C)c(Cl)c1=O (stereo unspecified)	-20.4	0.0	-1.9	6.1	-5.4	-14.2
CNC(=O)c1cc2cccc(OC)c2oc1=O	-6.1	9.3	0.7	41.9	-5.4	-3.2
COc1ccc(COC(=O)CCNC(=O)c2ccc(Cl)cc2)cc1	-10.8	-2.1	-4.8	52.8*	-8.8	1.3
SMILES	OX1R antag-1	TAAR1 agonist	GalR3 antagonist	OX1R antag-2	CHO parental Ca	TAAR1 antagonist
Cc1nc2c(Br)cc(Br)cc2cc1O	-13.6	12.9	0.7	54.6*	4.5	0.2
CCn1cc(/C=N/N=C2\CCC3C4CCc5cc(O)ccc5C4CC[C@]23C)c(C)n1 (stereo partly specified)	29.7	11.1	0.2	52.6	38.1*	33.5
Cc1cc2sc3ccccc3c(=O)c2c(C)c1O	-1.4	-0.9	-5.9	68.7*	2.3	2.1
O=C(CC(=O)c1cc(Cl)ccc1O)c1ccccc1	-27.8	35.1	-8.1	16.5	-20.8	17.4
CCCCNC(=O)C1CC(c2ccc(C(F)(F)F)cc2)=NO1 (stereo unspecified)	-7.2	12.4	-5.8	23.6	-1.7	-11.5
Cc1oc2c(c1C(=O)N1CCC(C)CC1)C(=O)c1ccccc1C2=O	-31.4	4.3	3.1	66.7*	-21.1	7.8
COc1cccc(/C=N/NC(=O)c2ccc(OCc3cccc(Br)c3)cc2)c1	-27.2	-0.2	-3.5	34.0	-22.6	52.3*
COc1cc(SC)ccc1C(=O)Nc1ccccn1	-17.7	0.5	-2.8	13.0	-15.7	4.0
COC(=O)[C@]12CCCCC=C1N(Cc1cccc3ccccc13)C(=O)[C@H](CC(=O)NCCC(C)C)C2	·	9.4	-7.7	·	·	61.6*
CCOC(=O)N1CCN(C(=O)c2cc(Cl)c(Cl)cc2C(=O)O)CC1	-1.0	·	·	11.8	-0.2	·
COC(=O)c1c(C)[nH]c(C(=O)C(C)OC(=O)C2CC(=O)N(c3ccc(C)cc3)C2)c1C (stereo unspecified)	65.8*	7.2	-1.3	6.8	46.1*	20.8
O=C(N[C@@H](Cc1ccccc1)C(=O)OCc1ccccc1)c1nc[nH]c1C(=O)N1CCN(c2ccccc2)CC1	19.0	11.8	-8.4	8.3	27.1	52.1*
O=C(NCCc1ccccc1)C1CCC(CNS(=O)(=O)c2cccs2)CC1 (stereo unspecified)	-13.0	7.1	-3.3	6.4	2.1	11.8
CCc1cccc2c(C(=O)Cn3nnc(-c4ccc(OC)c(OC)c4)n3)c[nH]c12	68.9*	26.9	-1.9	45.4*	41.9*	40.2
CC(=O)Nc1ccc(Nc2ncnc3c2cnn3-c2ccccc2)cc1	1.3	37.6*	-4.8	12.4	-9.6	27.4
OCCNCc1ccc(-c2ccccc2)cc1	-11.3	13.6	-2.2	19.3	-3.2	-4.7
COc1ccc([N+](=O)[O-])cc1NC(=O)Cn1ccsc1=N	-9.6	0.4	-10.2	16.6	-1.8	3.2
O=C1CS/C(=N/N=C/c2ccc(OS(=O)(=O)c3ccccc3)cc2)N1	0.0	-1.2	-2.9	70.5*	0.7	2.6
COc1ccc(C(C(=O)NCc2ccccc2)N(Cc2ccco2)C(=O)c2snc(C(N)=O)c2N)cc1OC (stereo unspecified)	-7.0	17.5	-7.1	9.4	-6.1	57.2*
OCCC1CN(CCCc2ccccc2)CCN1Cc1ccccc1 (stereo unspecified)	-20.6	-1.2	-8.2	23.1	3.6	-3.4
Cc1ccccc1S(=O)(=O)Cc1ccc(C(=O)N2CCN(c3cccc(C)c3C)CC2)o1	2.6	25.7	-6.7	16.7	-4.3	73.2*
Cc1cc(NC(=O)CCC(=O)N(CC(=O)NC2CCCC2)c2ccccc2)no1	-32.4	18.5	-1.9	28.9	-24.9	-11.8
O=C(O)c1ccccc1Nc1ccc([N+](=O)[O-])c2nonc12	9.9	·	·	34.2*	13.9	·

Screening data (PubChem)
